Assay results: ChEMBL document CHEMBL2331096, “Montmorillonite K-10 catalyzed green synthesis of 2,6-unsubstituted dihydropyridines as potential inhibitors of PDE4” (Eur J Med Chem, 2013)

biological target: T1, 3',5'-cyclic-AMP phosphodiesterase 4B (Homo sapiens, UniProt Q07343); assay: Inhibition of recombinant His-tagged PDE4B (unknown origin) expressed in Sf9 cells using cAMP as substrate incubated for 15 mins prior to substrate addition measured after 1 hr by luminescence-based assay
Method in brief: (§1)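 His-tagged PDE4B made in baculovirus-infected Sf9 cells (lysed 48 h post-infection) and purified on Ni-NTA with imidazole elution. Enzyme (10 ng) pre-incubated 15 min with compound or DMSO vehicle, then 1 h with cAMP substrate; reaction stopped, detection reagent added for 10 min in dark, luminescence (RLU) read. Percent inhibition calculated from RLU relative to vehicle control.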

T1 sequence (Q07343 whole entry): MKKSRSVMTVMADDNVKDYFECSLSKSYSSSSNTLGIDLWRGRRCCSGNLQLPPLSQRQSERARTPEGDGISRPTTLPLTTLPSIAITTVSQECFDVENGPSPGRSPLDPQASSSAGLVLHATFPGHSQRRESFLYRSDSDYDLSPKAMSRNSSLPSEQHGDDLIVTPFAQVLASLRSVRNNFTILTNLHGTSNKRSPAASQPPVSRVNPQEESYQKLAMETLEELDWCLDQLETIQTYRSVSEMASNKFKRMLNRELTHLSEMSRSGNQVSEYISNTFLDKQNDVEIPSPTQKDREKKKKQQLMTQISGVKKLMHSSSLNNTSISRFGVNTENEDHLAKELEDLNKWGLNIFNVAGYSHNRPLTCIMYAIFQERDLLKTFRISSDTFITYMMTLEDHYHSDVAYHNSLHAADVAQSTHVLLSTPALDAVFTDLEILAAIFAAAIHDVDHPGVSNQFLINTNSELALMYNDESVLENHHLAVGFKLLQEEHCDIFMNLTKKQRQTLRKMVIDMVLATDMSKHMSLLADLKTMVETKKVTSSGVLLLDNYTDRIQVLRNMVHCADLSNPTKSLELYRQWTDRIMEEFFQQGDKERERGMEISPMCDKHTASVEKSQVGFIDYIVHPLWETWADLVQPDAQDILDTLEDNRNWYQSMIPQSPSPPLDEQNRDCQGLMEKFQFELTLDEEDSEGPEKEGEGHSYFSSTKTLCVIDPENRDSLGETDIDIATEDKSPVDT

| SMILES | IC50 [µM] | inhibition |
| --- | --- | --- |
| CCOC(=O)C1=CN(c2ccccc2OC)C=C(C(=O)OCC)C1c1ccc(Br)cc1 | > 5 | Dose-dependent effect |

biological target: T1, 3',5'-cyclic-AMP phosphodiesterase 4B; assay: Inhibition of recombinant His-tagged PDE4B (unknown origin) expressed in Sf9 cells using cAMP as substrate at 30 uM incubated for 15 mins prior to substrate addition measured after 1 hr by luminescence-based assay; method in brief: as §1

| SMILES | inhibition [%] |
| --- | --- |
| CCOC(=O)C1=CN(c2ccc(OC)cc2)C=C(C(=O)OCC)C1c1cccc(Br)c1 | 42 |
| CCOC(=O)C1=CN(c2ccccc2OC)C=C(C(=O)OCC)C1c1ccc(F)cc1 | 33.4 |
| CCOC(=O)C1=CN(c2ccccc2OC)C=C(C(=O)OCC)C1c1ccc(Br)cc1 | 78.4 |
| CCOC(=O)C1=CN(c2ccc(OC)cc2OC)C=C(C(=O)OCC)C1c1ccc(F)c(F)c1 | 69.2 |
| CCOC(=O)C1=CN(c2ccc(OC)cc2)C=C(C(=O)OCC)C1c1ccc(Br)cc1 | 35.1 |
| CCOC(=O)C1=CN(c2ccccc2OC)C=C(C(=O)OCC)C1c1ccc(OC)cc1 | 59.2 |
| CCOC(=O)C1=CN(c2ccccc2OC)C=C(C(=O)OCC)C1c1ccccc1 | 29.9 |
| CCOC(=O)C1=CN(c2ccc(OC)cc2)C=C(C(=O)OCC)C1c1ccc(F)c(F)c1 | 78.7 |
| CCOC(=O)C1=CN(c2cccc(Cl)c2)C=C(C(=O)OCC)C1c1ccc(F)cc1 | 44.2 |
| CCOC(=O)C1=CN(c2ccccc2OC)C=C(C(=O)OCC)C1c1cccc(Cl)c1 | 30.4 |
| CCOC(=O)C1=CN(c2ccc(OC)cc2)C=C(C(=O)OCC)C1c1ccccc1 | 39.3 |
| CCOC(=O)C1=CN(c2ccc(OC)cc2)C=C(C(=O)OCC)C1c1ccc(F)cc1 | 40.2 |
| CCOC(=O)C1=CN(c2ccccc2OC)C=C(C(=O)OCC)C1c1ccc(F)c(F)c1 | 46 |
| CCOC(=O)C1=CN(c2ccccc2OC)C=C(C(=O)OCC)C1c1cccc(Br)c1 | 37.3 |
